This is an account of results in PMC3216638 (Regulatory peptides, 2009).

What all share (format): cell-based, Homo sapiens
Assay [1] deals with hMC4R/TM6 hMC2R. The assay can be described thus: […]-NDP-MSH displacement on transfected cells. The conditions noted are these: read-out: THIQ Ki; whole HEK293 cells, MEM with 0.2% BSA, 1 h.
Assay [2] deals with hMC4R/TM2 hMC2R. The assay can be described thus: […]-NDP-MSH displacement on transfected cells. The following applies: read-out: THIQ Ki; whole HEK293 cells, MEM with 0.2% BSA, 1 h.
Assay [3] deals with hMC4R/TM4 hMC2R. The assay can be described thus: […]-NDP-MSH displacement on transfected cells. The following applies: read-out: THIQ Ki; whole HEK293 cells, MEM with 0.2% BSA, 1 h.
Assay [4] concerns hMC4R/TM5 hMC2R. Briefly: cAMP accumulation. The conditions noted are these: read-out: THIQ (EC50 (nM)); HEK293 cells, 1 h, 37°C, 1 mM IBMX; agonist. The procedure, abridged:
(§1)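 HEK293 cells stably expressing FLAG-tagged hMC4R chimeras, with one TM swapped for the homologous hMC2R segment, were selected with G418. Cells were incubated in EBSS with test compound (10−10–10−6 M) and 10−3 M IBMX for 1 h at 37°C. The reaction was stopped with ice-cold ethanol and the supernatant dried under nitrogen at 55°C. Duplicate wells, three separate experiments; sigmoid variable-slope fit.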
A general note: cAMP levels reflect the balance of adenylyl cyclase and phosphodiesterase activity.

Assay [5] relates to hMC4R/TM2 hMC2R. The assay can be described thus: cAMP accumulation. The following applies: read-out: THIQ (EC50 (nM)); HEK293 cells, 1 h, 37°C, 1 mM IBMX; agonist. An outline of the steps: as §1
The subject of assay [6] is hMC4R/TM4 hMC2R. The assay can be described thus: cAMP accumulation. The conditions noted are these: read-out: THIQ (EC50 (nM)); HEK293 cells, 1 h, 37°C, 1 mM IBMX; agonist. An outline of the steps:
as §1

Assay [7] relates to hMC4R/TM3 hMC2R. The assay can be described thus: cAMP accumulation. The following applies: read-out: THIQ (EC50 (nM)); HEK293 cells, 1 h, 37°C, 1 mM IBMX; agonist. An outline of the steps:
as §1

For assay [8], the system named is hMC4R/TM6 hMC2R. The assay can be described thus: cAMP accumulation. The conditions noted are these: read-out: THIQ (EC50 (nM)); HEK293 cells, 1 h, 37°C, 1 mM IBMX; agonist. The procedure, abridged:
as §1

Assay [9] deals with hMC4R/TM5 hMC2R. The assay can be described thus: […]-NDP-MSH displacement on transfected cells. The conditions noted are these: read-out: THIQ Ki; whole HEK293 cells, MEM with 0.2% BSA, 1 h.
Assay [10] relates to hMC4R/TM3 hMC2R. Briefly: […]-NDP-MSH displacement on transfected cells. The following applies: read-out: THIQ Ki; whole HEK293 cells, MEM with 0.2% BSA, 1 h.

On to `O=C(N[C@H](Cc1ccc(Cl)cc1)C(=O)N1CCC(Cn2cncn2)(C2CCCCC2)CC1)[C@H]1Cc2ccccc2CN1` [THIQ, N-(3R)-1 4-tetrahydroisoquinolinium-3-ylcarbonyl-(1R)-1-(4-chlorobenzyl)-2-4-cyclohexyl-4-(1H-1,2,4-triazol-1-ylmethyl)piperidin-1-yl-2-oxoethylamine], for which the Ki was 5.3 ± 0.2 nM in the assay on hMC4R/TM6 hMC2R [1]; 6.2 ± 0.2 nM in the assay with hMC4R/TM2 hMC2R [2]; 7.2 ± 2.3 nM in the assay with hMC4R/TM4 hMC2R [3]; 6.7 ± 3.4 nM with hMC4R/TM5 hMC2R [9]; 76.2 ± 17.3 nM with hMC4R/TM3 hMC2R [10]. Further, the EC50 with hMC4R/TM5 hMC2R [4] was 3.9 ± 0.4 nM; in the assay on hMC4R/TM2 hMC2R [5], 3.1 ± 0.3 nM; in the assay with hMC4R/TM4 hMC2R [6] it was 3.5 ± 0.3 nM; in the assay on hMC4R/TM3 hMC2R [7] it was 91 ± 6.2 nM; with hMC4R/TM6 hMC2R [8], 2.8 ± 0.6 nM.

Usually Ki stands for a dissociation constant, usually derived from enzyme kinetics or from competition with a known ligand. A word on the EC50: it is the concentration that produces a half-maximal response.
